Measured values published in ChEMBL document CHEMBL1138547, “Synthesis, biological evaluation and 2D-QSAR analysis of benzoxazoles as antimicrobial agents” (2009).
Values after ≈ are worked out from the molar mass of the structure shown.

How the values were obtained:
Format in all cases: functional
Escherichia coli [1] = test: Antimicrobial activity against multidrug-resistant Escherichia coli after 24 hrs
Outline: (§1)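 Twofold serial broth dilution in Mueller-Hinton broth. MHB was used both to dilute the bacterial suspension and for the twofold compound dilutions, giving 10^3 cfu/ml bacteria per well after inoculation. Solvent, medium and organism-only wells served as controls. Each organism was run in triplicate.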

Staphylococcus aureus [2] = test: Antimicrobial activity against Staphylococcus aureus ATCC 25923 after 24 hrs; details: ATCC 25923, 24 h; outline: as §1
Klebsiella pneumoniae [3] = test: Antimicrobial activity against multidrug-resistant Klebsiella pneumoniae after 24 hrs; outline: as §1
Candida albicans [4] = test: Antimicrobial activity against Candida albicans ATCC 10231 after 24 to 48 hrs
Outline: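 Twofold serial dilution following CLSI M27-A. Yeast suspension made at 10^4 cfu/ml by diluting a fresh culture at McFarland 0.5 (10^6 cfu/ml). Inoculated into the diluted compound, incubated at 35 °C in a humid chamber, read after 48 h. Triplicate in each run. MIC is the lowest concentration completely inhibiting macroscopic growth.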

Bacillus subtilis [5] = test: Antimicrobial activity against Bacillus subtilis ATCC 6633 after 24 hrs; details: for MIC: Bacillus subtilis, ATCC 6633, 24 h
Outline: (§2)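 MIC by twofold serial dilution in Mueller-Hinton broth (MHB); MHB also used to dilute the bacterial suspension. Wells held 10^3 cfu/ml bacteria after inoculation. Controls: 80% DMSO, 20% EtOH, methanol, DMSO, PBS, organism alone and medium alone. Triplicate in each run. MIC taken as the lowest concentration completely inhibiting macroscopic growth.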

Pseudomonas aeruginosa = test: Antimicrobial activity against Pseudomonas aeruginosa ATCC […] after 24 hrs; outline: as §2
Klebsiella pneumoniae [6] = test: Antimicrobial activity against Klebsiella pneumoniae RSHM 574 after 24 hrs; details: RSHM 574, 24 h; outline: as §2
Escherichia coli [7] = test: Antimicrobial activity against Escherichia coli ATCC 25922 after 24 hrs; details: ATCC 25922, 24 h; outline: as §2
Staphylococcus aureus [8] = test: Antimicrobial activity against multidrug-resistant Staphylococcus aureus after 24 hrs; outline: as §1
Bacillus subtilis [9] = test: Antimicrobial activity against ceftriazone-resistant Bacillus subtilis after 24 hrs; outline: as §1
Candida albicans [10] = test: Antimicrobial activity against multidrug-resistant Candida albicans isolates after 24 to 48 hrs
Outline: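 Yeast broth microdilution following CLSI M27-A, with Sabouraud dextrose medium noted for antifungal assays. Fresh cultures at McFarland 0.5 (10^6 cfu/ml) were diluted to 10^4 cfu/ml and inoculated into twofold compound dilutions. Trays were incubated at 35 °C in a humid chamber and read at 48 h, in triplicate. MIC was the lowest concentration giving complete macroscopic growth inhibition.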

| SMILES | MIC (Escherichia coli [1]) [mg/L] | MIC (Staphylococcus aureus [2]) [mg/L] | MIC (Klebsiella pneumoniae [3]) [mg/L] | MIC (Candida albicans [4]) [mg/L] | log(1/C) (Bacillus subtilis [5]) | MIC (Bacillus subtilis [5]) [mg/L] | MIC (Pseudomonas aeruginosa) [mg/L] | MIC (Klebsiella pneumoniae [6]) [mg/L] | MIC (Escherichia coli [7]) [mg/L] | MIC (Staphylococcus aureus [8]) [mg/L] | MIC (Bacillus subtilis [9]) [mg/L] | MIC (Candida albicans [10]) [mg/L] |
| --- | --- | --- | --- | --- | --- | --- | --- | --- | --- | --- | --- | --- |
| O=[N+]([O-])c1ccc2nc(-c3ccc(Br)cc3)oc2c1 | 25 (≈ 78.3 µM) | 100 (≈ 313 µM) | 100 (≈ 313 µM) | 100 (≈ 313 µM) | 4.407 | 12.5 (≈ 39.2 µM) | 50 (≈ 157 µM) | 50 (≈ 157 µM) | 50 (≈ 157 µM) | 400 (≈ 1250 µM) | 50 (≈ 157 µM) | 50 (≈ 157 µM) |
| CCc1ccc(-c2nc3ccc(N)cc3o2)cc1 | 100 (≈ 420 µM) | 100 (≈ 420 µM) | 100 (≈ 420 µM) | 50 (≈ 210 µM) | 3.678 | 50 (≈ 210 µM) | 50 (≈ 210 µM) | 50 (≈ 210 µM) | 50 (≈ 210 µM) | 100 (≈ 420 µM) | 100 (≈ 420 µM) | 50 (≈ 210 µM) |
| Nc1ccc2nc(Cc3ccc(Br)cc3)oc2c1 | 100 (≈ 330 µM) | 100 (≈ 330 µM) | 100 (≈ 330 µM) | 50 (≈ 165 µM) | 4.084 | 25 (≈ 82.5 µM) | 50 (≈ 165 µM) | 50 (≈ 165 µM) | 50 (≈ 165 µM) | 100 (≈ 330 µM) | 50 (≈ 165 µM) | 100 (≈ 330 µM) |
| Nc1ccc2oc(Cc3ccc(F)cc3)nc2c1 | 25 (≈ 103 µM) | 200 (≈ 826 µM) | 100 (≈ 413 µM) | 100 (≈ 413 µM) | 3.685 | 50 (≈ 206 µM) | 50 (≈ 206 µM) | 50 (≈ 206 µM) | 50 (≈ 206 µM) | 100 (≈ 413 µM) | 50 (≈ 206 µM) | 50 (≈ 206 µM) |
| CCc1ccc(-c2nc3ccc([N+](=O)[O-])cc3o2)cc1 | 100 (≈ 373 µM) | 100 (≈ 373 µM) | 100 (≈ 373 µM) | 50 (≈ 186 µM) | 3.73 | 50 (≈ 186 µM) | 50 (≈ 186 µM) | 50 (≈ 186 µM) | 50 (≈ 186 µM) | 100 (≈ 373 µM) | 25 (≈ 93.2 µM) | 100 (≈ 373 µM) |
| Cc1ccc(-c2nc3ccc(C)cc3o2)c(C)c1 | – | – | – | – | 3.676 | 50 (≈ 211 µM) | – | – | – | – | – | – |
| Cc1ccc2nc(-c3ccccc3F)oc2c1 | – | – | – | – | 3.959 | 25 (≈ 110 µM) | – | – | – | – | – | – |
| Nc1ccc2nc(Cc3ccc(F)cc3)oc2c1 | 50 (≈ 206 µM) | 100 (≈ 413 µM) | 100 (≈ 413 µM) | 50 (≈ 206 µM) | 3.685 | 50 (≈ 206 µM) | 25 (≈ 103 µM) | 50 (≈ 206 µM) | 50 (≈ 206 µM) | 100 (≈ 413 µM) | 50 (≈ 206 µM) | 50 (≈ 206 µM) |
| Cc1ccc2oc(-c3ccc(Br)cc3)nc2c1 | – | – | – | – | 4.363 | 12.5 (≈ 43.4 µM) | – | – | – | – | – | – |
| COc1ccc(-c2nc3ccc(C)cc3o2)c(OC)c1 | – | – | – | – | 4.032 | – | – | – | – | – | – | – |
